Hits are enriched below; roughly 1.8% of the tested compounds scored in any of these assays.
MC4R antag cAMP: antagonists of human melanocortin 4 receptor (MC4R); P32245; MC4R-expressing cells, MTII-stimulated cAMP, LANCE TR-FRET; inhibition, % at 6.5 µM; 360,000 tested, 0.48% active; AID 540295;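 active = inhibition above its plate's cutoff, the mean of tested wells on that plate plus 3 SD, cut at about 29% in these data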;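 note: 0% = Melanotan II alone and 100% = Melanotan II plus saturating MCL0020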
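Material: U2OS-MC4R stable cell line | Reagent: Melanotan II challenge after compound preincubation | Doses: One concentration, 6.5 µM nominal | Incubation: 30-min compound preincubation, 1-h Melanotan II challenge, 1-h detection, room temperature | Signal: TR-FRET cAMP assay | Replicates: One well per compound, no replicates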
MC4R ag barr: activates human MC4R beta-arrestin recruitment. 360,000 tested, 0.98% active. activation, % at 8.9 µM. AID 540308. U2OS MC4R beta-arrestin complementation, luminescence; percent of melanotan II response, DMSO zero. P32245;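 active = activation above a per-plate cutoff, the mean activation of sample wells on that plate plus 3 SD, cut at about 8% in these data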
TLR4 MyD88 comp: inhibitors of human TLR4-MyD88 binding; HeLa CL3-4 TLR4/MyD88 BLA complementation, FRET ratio; O00206+Q99836; 200,000 tested, 0.18% active; AID 861; inhibition, % at 8.4 µM; in the data active = inhibition above about 25%;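 note: 0% = vehicle and 100% = reference inhibitor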
NOD2-RIPK2 inh: inhibitors of human NOD2-RIPK2 interaction; CHO BLA complementation NOD2-RIPK2, CCF4 ratio; AID 624267; 360,000 tested, 0.38% active; inhibition, % at 4.98 µM; O43353; in the data active = inhibition above about 21%;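 note: 0% = vehicle only and 100% = reference blocker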
TLR9-MyD88 block: TLR9-MyD88 interaction inhibition. Q9NR96+Q99836. CHO BLA complementation TLR9-MyD88, CCF4 FRET ratio. inhibition, % at 4.98 µM. 340,000 tested, 0.21% active. AID 504734;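 active = inhibition above the mean over all tested compounds plus 3 SD, cut at about 21% in these data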;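 note: 0% = DMSO only wells and 100% = clavulanate BLA inhibitor control wells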
U2OS cAMP counter: nonselective cAMP signaling inhibitor, MC4R antagonist counter-screen. shares compounds with MC4R antag cAMP. parental U2OS, forskolin cAMP, LANCE TR-FRET. AID 602193. inhibition, % at 6.5 µM. 1,600 tested, 26% active;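 active = mean inhibition over triplicates above the low-control well mean plus 3 SD, set per campaign, cut at about 13% in these data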;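 note: signal is single emission at 671 nm which falls as cellular cAMP rises; 0% = forskolin-stimulated wells and 100% = buffer without forskolin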
MC4R cAMP antag: human MC4R cAMP antagonism confirmation; shares compounds with MC4R antag cAMP; inhibition, % at 6.5 µM; MC4R-expressing cells, MTII-stimulated cAMP, TR-FRET; 1,600 tested, 27% active; in the data active = inhibition above about 29%;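 note: 0% = agonist stimulated wells alone and 100% = agonist stimulated wells plus saturating reference antagonist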
Starred values were filed as active, the others as inactive; . = not tested or not shown; + = active, no number.

SMILES | MC4R antag cAMP | MC4R ag barr | TLR4 MyD88 comp | NOD2-RIPK2 inh | TLR9-MyD88 block | U2OS cAMP counter | MC4R cAMP antag
O=C1ON=C(c2cccc([N+](=O)[O-])c2)/C1=C/c1ccc(O)cc1 | 37.6* | 1.2 | 9.0 | -1.6 | 3.8 | 3.6 | 7.9
O=C(O)c1cnn(-c2nc(-c3ccc(Cl)c(Cl)c3)cs2)c1C(F)(F)F | 52.0* | 2.2 | . | -0.9 | -7.0 | 5.1 | 21.5
CCCCCCCC[n+]1cccc2c3ccccc3ccc21 | -13.5 | 7.0 | 15.1 | -2.4 | -3.3 | . | .
N#Cc1cccc2c1-c1ccccc1/C2=N/NC(N)=O | -9.4 | 0.0 | . | 4.4 | 4.2 | . | .
CN(C(=O)COC(=O)c1ccc(C(C)(C)C)cc1)C1CCS(=O)(=O)C1 (centres undefined) | 1.4 | -1.1 | . | -2.8 | 4.4 | . | .
Cc1cc2c(cc1C)CSC(c1ccccc1O)SC2 | 11.2 | -0.6 | 6.3 | 6.8 | -5.5 | . | .
O=C(COC(=O)c1sc2cc(F)ccc2c1Cl)Nc1ncc(Cl)cc1Cl | 8.5 | 0.5 | 14.2 | -15.0 | -3.3 | . | .
Cc1[nH]c2ccccc2c1/C=N/NC(=O)c1ccccc1 | 1.5 | -2.2 | . | 4.1 | 2.7 | . | .
O=C(c1ccccc1NS(=O)(=O)c1ccc(F)cc1)N1CCc2ccccc21 | 18.5 | 4.0 | -14.4 | -1.9 | -8.2 | . | .
CCn1nc(C)c(C2C(C#N)=C(N)Oc3n[nH]c(C)c32)c1C (centres undefined) | 30.7* | 1.8 | -1.8 | 2.5 | 8.8 | 2.3 | -0.4
O=C(Nc1ccc(S(=O)(=O)N2CCOCC2)cc1)c1cccc(Br)c1 | 4.1 | -2.4 | . | -11.6 | -0.2 | . | .
Cc1ncn(-c2ccc(C(=O)Oc3ccccc3)cn2)n1 | 29.2* | -1.2 | 5.5 | 8.0 | -2.3 | 10.1 | 24.2
C=CCSc1nc2c(N)ncnc2n1C1OC(CO)C(O)C1O (centres undefined) | 31.2* | -1.2 | . | -1.7 | 2.9 | -2.7 | -9.2
COc1ccccc1OCC(=O)Nc1sc2c(c1C(N)=O)CCC2 | -10.1 | -0.8 | . | -3.1 | 8.5 | . | .
CCN(CC(=O)Nc1ccc(NC(C)=O)cc1)C(=O)CCN1C(=O)c2cccc([N+](=O)[O-])c2C1=O | 5.1 | -2.1 | . | -14.3 | 1.1 | . | .
COc1cccc(NC(=O)CCN2C(=O)c3cccc([N+](=O)[O-])c3C2=O)c1 | 36.6* | -1.5 | . | -7.6 | 0.4 | 15.0* | 34.0*
C=CCn1c(=NC(=O)c2ccc(S(=O)(=O)N3CCc4ccccc4C3)cc2)sc2cc(S(N)(=O)=O)ccc21 | -2.5 | -2.5 | 14.8 | 8.5 | -2.7 | . | .
C=CC[C@@H](CC(=O)N(CCO)Cc1ccccc1)C(=O)N[C@H](COC(=O)[C@@H](CC=C)Cc1ccc(F)cc1)Cc1c[nH]c2ccccc12 | 29.1* | -0.1 | . | -10.7 | 1.4 | 2.0 | 5.2
COCCCNC(=O)/C=C1\Sc2ccccc2N(Cc2ccccc2F)C1=O | 44.3* | 0.3 | 22.1 | 5.2 | -3.1 | 46.1* | 34.4*
C=CCNc1nc2ccccc2nc1NS(=O)(=O)c1ccc(Br)cc1 | 1.4 | 0.2 | . | -3.7 | -6.7 | . | .
COc1cc([N+](=O)[O-])cc(/C=N\NC(=O)C2COc3ccccc3O2)c1O (centres undefined) | 18.4 | -1.4 | . | -0.6 | 2.1 | . | .
COc1cc(/C=C/C(=O)O)cc(S(=O)(=O)NCc2ccco2)c1OC | 23.7 | 1.7 | -1.9 | -0.8 | -14.7 | . | .
O=C(COc1ccccc1[N+](=O)[O-])OCC(=O)c1ccc(Br)s1 | 45.1* | -1.3 | . | -3.3 | -6.7 | 13.8* | 37.6*
CCCCC(=O)OCC(=O)c1cc(C)n(-c2c(C)n(C)n(-c3ccccc3)c2=O)c1C | 30.7* | 0.3 | -3.8 | -0.7 | -9.9 | 0.1 | 0.3
O=c1sc(N2CCN(c3ccc(F)cc3)CC2)nc2ccsc12 | + | 5.7 | -0.2 | 8.9 | 2.8 | -3.2 | 1.5
SMILES | MC4R antag cAMP | MC4R ag barr | TLR4 MyD88 comp | NOD2-RIPK2 inh | TLR9-MyD88 block | U2OS cAMP counter | MC4R cAMP antag
CC(C)C(CO)NC(=O)CC(=O)NC(CO)C(C)C (centres undefined) | 29.9* | 1.3 | -0.3 | -11.4 | -8.2 | -1.0 | -9.6
O=C(Nc1nnc(-c2ccccc2)s1)c1ccccc1O | 30.7* | 0.8 | . | -3.3 | -2.6 | 0.3 | -1.9
O=C(CSc1ccccn1)C12CC3CC(CC(C3)C1)C2 | 31.5* | 3.6 | 9.9 | -4.0 | 9.3 | 1.8 | -4.7
CC(C)(C)c1nnc(NC(=O)c2cc(-c3ccccc3)nc3ccccc23)s1 | 0.6 | 0.5 | -0.5 | -1.7 | 4.7 | . | .
O=C(Cc1ccc(F)cc1)NCCc1cnc[nH]1 | 31.5* | -0.3 | . | 3.3 | 2.2 | -0.7 | -15.3
CN(Cc1ccccc1)C(=C(Cl)Cl)/C(=C1/NCCN1C)[N+](=O)[O-] | 39.2* | -1.1 | 0.3 | 11.4 | 5.0 | 1.7 | 2.7
CCN(CC(=O)Nc1ccc(Cl)c(S(=O)(=O)N(C)C)c1)CC(=O)NC(C)C | 29.7* | 0.5 | -1.2 | -6.2 | 9.2 | 1.0 | -14.7
OC(c1ccc(F)cc1)c1nc(-c2ccoc2)cs1 (centres undefined) | 6.6 | -0.4 | . | -9.9 | . | . | .
CC(C)C[C@H](NC(=O)c1nc[nH]c1C(=O)NCC(=O)OCc1ccccc1)C(=O)OCc1ccccc1 | 16.5 | 2.1 | . | 2.2 | 2.7 | . | .
O=C(c1cccs1)N(Cc1nc2sc3c(c2c(=O)[nH]1)CCCC3)C1CCCC1 | 30.1* | 4.5 | -9.0 | 5.0 | -7.9 | -14.5 | -28.3
COc1ccc(NC(=S)N2CCC(c3ccccc3)C2)cc1 (centres undefined) | 2.5 | -0.7 | . | 3.4 | 6.9 | . | .
COc1ccc(NC(=O)Nc2ccon2)c(OC)c1 | 0.5 | -2.6 | -3.0 | -8.2 | 6.4 | . | .
C#CCNC(=O)C[C@@H]1C[C@@]2(C(=O)OCC)CCCC=C2N(Cc2cccc3ccccc23)C1=O | . | . | . | -12.3 | . | . | .
Cc1ccc(N2C(=O)c3cccc([N+](=O)[O-])c3C2=O)cc1C | 42.5* | -1.5 | 3.8 | -16.7 | -4.8 | 22.9* | 45.4*
COc1cc(NC(=O)C2=C(N3CCOCC3)/C(=C/c3ccc(Cl)cc3)CC2)cc(OC)c1OC | 28.7* | 0.5 | 1.1 | -3.4 | -6.8 | -0.2 | 5.3
O=C(CN1CCN(Cc2ccccc2F)C1=O)NC1CCCC1 | 28.8* | 0.4 | -4.1 | -1.2 | 0.2 | -1.1 | -4.9
Cc1cc(NC(=O)COc2ccc3ccccc3c2Br)no1 | 46.4* | 3.7 | . | 12.0 | 0.8 | 20.2* | 35.0*
O=C(COC(=O)c1c(F)cccc1F)Nc1ccc2[nH]c(=O)[nH]c2c1 | -0.3 | 1.2 | -8.9 | -1.7 | 3.9 | . | .

High-throughput results from PubChem BioAssay.
